# Bioassay records as filed in PubChem.
# Furin inhibitor: inhibitors of human furin; P09958; purified furin, fluorogenic substrate cleavage; inhibition, % at 20 µM or 30 µM; 220,000 tested, 0.061% active; in the data active = inhibition above about 25%
# NPY1 pot ag: potentiates or activates human NPY-Y1 receptor; NPY-Y1 expressing cells, potentiator/agonist activation; activation, % at 3.6 µM; 220,000 tested, 0.37% active; in the data active = activation above about 33%, passing the limit was not always enough;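 also: cells stimulated with NPY at EC10 then isoproterenol at EC100; 0% = low agonist plus stimulus and 100% = saturating agonist plus stimulus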
# NPY-Y2 PAM-ag: potentiators or agonists of human neuropeptide Y receptor Y2 | P49146 | cells expressing NPY-Y2, potentiator/agonist read-out | 220,000 tested, 0.45% active | activation, % at 3.6 µM; in the data active = activation above about 27%;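 also: cells stimulated with NPY near EC25 plus isoproterenol at EC100; 0% = vehicle plus submaximal agonist and 100% = vehicle plus saturating agonist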
# Target sequence (P49146 whole entry, looked up): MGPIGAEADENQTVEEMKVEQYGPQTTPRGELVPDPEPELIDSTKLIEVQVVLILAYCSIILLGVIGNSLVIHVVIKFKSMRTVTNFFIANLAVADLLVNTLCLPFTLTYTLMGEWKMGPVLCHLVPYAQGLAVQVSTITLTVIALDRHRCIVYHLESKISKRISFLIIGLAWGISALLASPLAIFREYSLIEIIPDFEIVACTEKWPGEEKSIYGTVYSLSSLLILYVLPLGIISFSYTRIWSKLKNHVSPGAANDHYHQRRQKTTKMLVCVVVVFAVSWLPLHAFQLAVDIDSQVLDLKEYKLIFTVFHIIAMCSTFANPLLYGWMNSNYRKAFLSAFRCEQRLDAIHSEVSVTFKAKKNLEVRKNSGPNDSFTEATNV
# NPY-Y2 antag: NPY-Y2 (human) receptor antagonism; AID 793; inhibition, % at 2.7 µM; P49146; NPY-Y2 expressing cells, antagonist mode; 140,000 tested, 0.99% active; in the data active = inhibition above about 17%;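 also: 0% = vehicle with agonist challenge and 100% = reference antagonist with challenge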
# NPY Y1 blocker: blocks the human neuropeptide Y Y1 receptor | 200,000 tested, 1% active | inhibition, % at 3.6 µM | HEK293-CNG Y1 cells, membrane potential fluorescence; NPY at EC95, then isoproterenol | P25929;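 active = inhibition above the campaign mean inhibition of all tested compounds plus 3 SD, cut at about 20% in these data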;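 also: 0% = DMSO wells given NPY plus isoproterenol and 100% = isoproterenol alone without NPY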
#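 Test system – HEK293 Y1/CNG channel cell line · Also added – NPY agonist 25 nM, then isoproterenol 1 µM plus Ro 20-1724 25 µM · Compound dosing – one concentration, 3.6 µM, in 0.4% DMSO · Schedule – compound incubation 1 h at room temperature, readout 45 min post-stimulation · Technique – fluorescence, membrane potential probe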
# KCC2 mod: modulators of human KCC2 chloride dependent transport | Q9H2X9 | KCC2 cells, thallium flux FluoZin-2 fluorescence | B-score of Tl+ flux slope (higher = more flux/activation; lower = inhibition) at 10 µM | 190,000 tested, 2.2% active;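 active = thallium flux slope and its plate-corrected score both differing from the plate sample mean at a set confidence after two filtering rounds, in either direction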;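 also: slope of fluorescence scaled to starting intensity during 10 to 20 s after thallium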
# KCC2 secondary: KCC2 (human) modulation, secondary assay; shares compounds with KCC2 mod; HEK293-KCC2, thallium flux, FluoZin2 fluorescence; stronger effect = higher value; normalised thallium flux (F/F0 slope) at 10 µM; 3,700 tested, 15% active;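 active = thallium flux slope above the same plate's solvent-only control mean plus 3 SD; inconclusive = the two replicate wells disagree; inactive = no significant difference from solvent-only control wells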
# KCC2 bumet counter: bumetanide-insensitive thallium flux in KCC2 cells with ouabain, counter-screen; shares compounds with KCC2 mod; normalized thallium flux at 10 µM; HEK293-KCC2 + bumetanide/ouabain, thallium flux FluoZin2; stronger effect = higher value; 3,700 tested, 49% active;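 active = thallium entry rate above the same plate's blocked-transporter control wells by more than 3 SD; inconclusive = the two repeat wells disagree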;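 also: raw slope of fluorescence over initial fluorescence between 10 and 20 s after thallium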
# KCC2 sec2: confirmation of human KCC2 transport modulators; 3,700 tested, 23% active; shares compounds with KCC2 mod; normalized thallium flux at 10 µM; HEK293-KCC2, thallium flux FluoZin2 fluorescence; actives lie on both sides; F/F0 rise rate, 10–20 s post-thallium; AID 1715;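 active = thallium flux slope more than 3 SD above or below the plate's solvent-only control mean, mostly below; inconclusive = the two repeat wells disagreed; inactive = no significant shift from solvent-only controls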;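 also: raw slope with 0.1% DMSO as baseline and bumetanide as block control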
# HEK293 Tl flux: counter-screen for KCC2 modulators: effect in parental HEK293 cells; shares compounds with KCC2 mod; thallium flux FluoZin2, ouabain; baseline-ratio fluorescence slope, 10–20 s after thallium; thallium flux rate (normalised fluorescence) at 10 µM; 3,700 tested, 46% active;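 active = thallium flux rate significantly above the same plate's solvent-only control wells, beyond their mean plus 3 SD; inconclusive = the two replicate wells gave conflicting results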
# KCC2 ouabain: KCC2 (human) modulation, ouabain retest; 3,700 tested, 48% active; AID 1717; raw Tl+ flux slope (below DMSO = inhibition, above = activation) at 10 µM; shares compounds with KCC2 mod; HEK293-KCC2, thallium flux FluoZin2 fluorescence; bidirectional: low = inhibitor, high = activator;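 active = thallium flux slope beyond 3 SD from same-plate DMSO control mean in most replicates, usually higher, sometimes lower; inconclusive = repeat tests gave conflicting results; inactive = no significant difference from controls in most replicates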;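 also: slope of initial-normalized fluorescence between seconds 10 and 20 after thallium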
# HEK293 Tl flux2: acts in parental HEK cells, second KCC2 counter-screen. HEK293 parental, thallium flux FluoZin-2 fluorescence slope. thallium flux slope at 10 µM. shares compounds with KCC2 mod. AID 1718. 3,700 tested, 33% active;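 active = thallium flux slope above the same plate's solvent-control mean plus 3 SD in both duplicate wells; inconclusive = duplicate wells that disagreed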;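 also: run without ouabain in cells lacking the KCC2 cotransporter; slope of fluorescence scaled to its starting value between 10 and 20 s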
# Numbers without * were called inactive; ? = inconclusive; . = no result given. Sampled rows, rich in hits. Any-hit rate of the full collection: about 3.7%.
SMILES,Furin inhibitor,NPY1 pot ag,NPY-Y2 PAM-ag,NPY-Y2 antag,NPY Y1 blocker,KCC2 mod,KCC2 secondary,KCC2 bumet counter,KCC2 sec2,HEK293 Tl flux,KCC2 ouabain,HEK293 Tl flux2
O=C(NC(=S)Nc1ccc(Br)cn1)c1cccs1,-16.1,4.6,2.7,.,-7.5,7.67*,0.00771,0.0239*,0.0362,0.0169*,0.033*,0.0176*
C/C(=N\NC(=S)Nc1ccccc1C)c1cc2ccccc2o1,-24.8,8.5,-2.8,.,.,40.3*,0.00798,0.0473*,0.0475*,0.0431*,0.0518*,0.0346*
CCc1nn(CCCC(=O)N2CCc3ccccc3C2)c(=O)c2cc3occc3n12,-6.4,-14.1,-8.0,5.5,5.3,-5.84*,0.0075,0.00602,0.0305,0.00624,0.0143*,0.0102
COc1ccc(-c2c3c(nc4sc5c(Cl)nc(C)nc5c24)CCC3)cc1,0.4,-4.5,-0.6,3.0,5.2,0.25,.,.,.,.,.,.
CS(=O)(=O)N(CCc1ccccc1)CC(=O)N1CCc2ccccc2C1,-18.0,-30.5,-2.7,-0.3,4.6,-0.88,.,.,.,.,.,.
Cc1scc(C(=O)N/N=C/c2ccc(OC(C)C)cc2)c1C,-10.8,-12.0,-24.1,6.9,3.9,0.0493,.,.,.,.,.,.
COc1cc(/C=C2/C(=O)ON=C2c2ccccc2)ccc1O,-11.8,9.2,-6.5,-0.6,2.4,-0.957,.,.,.,.,.,.
O=C(CSc1nc2c(c(=O)n1-c1ccccc1)SCC2)N1CCN(c2ccccc2)CC1,-11.4,4.0,20.7,0.6,1.9,-7.56*,0.00672,0.00609,0.0315,0.00693,0.0116*,?
CCOC(=O)c1c(NC(=O)CSc2nc3cc(Cl)ccc3c(=O)n2Cc2ccco2)sc(C(=O)N(C)C)c1C,-11.6,-2.7,6.2,5.3,1.8,1.27,.,.,.,.,.,.
CC12CCC(C(=O)Nc3nc4ccc(Br)cc4s3)(OC1=O)C2(C)C (stereo unspecified),5.0,16.7,9.9,.,-9.4,9.69*,0.0052,0.04*,?,0.0166*,0.0349*,0.0216*
c1ccc(Cn2c3ccccc3c3nnc(SCCN4CCCCC4)nc32)cc1,-0.4,-30.8,-14.1,.,.,0.616,.,.,.,.,.,.
COC(=O)c1ccc(NC(=O)COc2ccc(S(=O)(=O)NC(C)(C)C)cc2)cc1,-21.1,5.6,5.3,.,1.4,0.458,.,.,.,.,.,.
COc1ccccc1NC(=O)CN1CC(=O)Nc2ccccc21,-23.8,-2.5,8.2,.,-3.7,-0.876,.,.,.,.,.,.
Cc1nc(NCCc2ccccc2)c(C#N)c(C)c1[N+](=O)[O-],-16.1,-17.0,2.7,4.6,1.6,0.025,.,.,.,.,.,.
COc1ccc(N2CCN(C(=O)CSc3nc4[nH]ncc4c(=O)n3-c3cccc4ccccc34)CC2)cc1,-9.0,15.3,4.8,.,-4.3,-4.39*,0.00594,0.00641*,0.0265*,0.00721,0.0149*,0.0106
COc1ccc(/C=N/NC(=O)COc2cc(C)cc(C)c2)cc1COC(C)=O,-20.6,-38.9,-8.4,12.9,5.2,.,.,.,.,.,.,.
CN(C)c1ccc(C(=O)Nc2nnc(-c3ccc(Cl)cc3)o2)cc1,-12.8,-8.4,-4.2,9.7,9.0,20.2*,0.00703,0.0598*,0.0457*,0.0537*,0.0511*,0.0264*
COc1ccc(C(=O)c2cn[nH]c2-c2cc(Cl)ccc2O)cc1,-6.2,9.5,0.3,0.1,-4.5,-5.07*,0.00993,0.00602,0.0329,0.0072,0.0221,0.0107
